{
  "source": "ChEMBL document CHEMBL1141290",
  "about": "“Lipoxazolidinones A, B, and C: antibacterial 4-oxazolidinones from a marine actinomycete isolated from a Guam marine sediment” (2007)",
  "assay_type_in_all_cases": "functional",
  "key": {"[1]": {"tested_on": "Staphylococcus aureus", "test": "Antimicrobial activity against methicillin-resistant Staphylococcus aureus ATCC 43300 after 14 to 16 hrs by serial micro-broth dilution method", "procedure,_shortened": "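Broth microdilution MIC following NCCLS standards, using cation-adjusted Mueller-Hinton broth in ambient air without CO2. The final inoculum was about 5 × 10^5 CFU/mL.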"}, "[2]": {"tested_on": "Streptococcus pneumoniae", "test": "Antimicrobial activity against penicillin-sensitive Streptococcus pneumoniae ATCC 49619 after 14 to 16 hrs by serial microbroth dilution method", "procedure,_shortened": "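MIC by NCCLS serial broth microdilution in cation-adjusted Mueller-Hinton broth II with lysed horse blood. Final inoculum ~5 × 10^5 CFU/mL. Incubated at 35 °C for 14–16 h in a CO2 incubator.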"}, "[3]": {"tested_on": "Haemophilus influenzae", "test": "Antimicrobial activity against Haemophilus influenzae ATCC 49247 after 14 to 16 hrs by serial micro-broth dilution method", "procedure,_shortened": "(§1)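 MIC by serial broth microdilution per NCCLS, in Haemophilus Test Medium. Final inoculum ~5 × 10^5 CFU/mL. Plates incubated at 35 °C for 14–16 h in a CO2 incubator.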"}, "[4]": {"tested_on": "Staphylococcus aureus", "test": "Antimicrobial activity against methicillin-sensitive Staphylococcus aureus ATCC 29213 after 14 to 16 hrs by serial micro-broth dilution method", "procedure,_shortened": "(§2)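 MIC by serial broth microdilution following NCCLS standards, in cation-adjusted Mueller-Hinton broth. Final inoculum ~5 × 10^5 CFU/mL. Plates incubated at 35 °C for 14–16 h without CO2.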"}, "[5]": {"tested_on": "Escherichia coli", "test": "Antimicrobial activity against Escherichia coli ATCC 25922 after 14 to 16 hrs by serial micro-broth dilution method", "procedure,_shortened": "as §2"}, "[6]": {"tested_on": "Haemophilus influenzae", "test": "Antimicrobial activity against Haemophilus influenzae ATCC 49766 after 14 to 16 hrs by serial micro-broth dilution method", "procedure,_shortened": "as §1"}, "[7]": {"tested_on": "Enterococcus faecalis", "test": "Antimicrobial activity against vancomycin-sensitive Enterococcus faecalis ATCC 29212 after 14 to 16 hrs by serial microbroth dilution method", "procedure,_shortened": "as §2"}, "[8]": {"tested_on": "Staphylococcus epidermidis", "test": "Antimicrobial activity against Staphylococcus epidermidis ATCC 700582 after 14 to 16 hrs by serial microbroth dilution method", "procedure,_shortened": "as §2"}, "[9]": {"tested_on": "Staphylococcus epidermidis", "test": "Antimicrobial activity against Staphylococcus epidermidis ATCC 700578 after 14 to 16 hrs by serial micro-broth dilution method", "procedure,_shortened": "as §2"}, "[10]": {"tested_on": "Streptococcus pneumoniae", "test": "Antimicrobial activity against penicillin-resistant Streptococcus pneumoniae ATCC 51915 after 14 to 16 hrs by serial micro-broth dilution method", "procedure,_shortened": "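Broth microdilution MIC following NCCLS standards, using cation-adjusted Mueller-Hinton broth II with lysed horse blood and incubation in a CO2 incubator. The final inoculum was about 5 × 10^5 CFU/mL.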"}},
  "data": [
    {"smiles": "CCCCCCC/C(C)=C/C(=O)CC(=N)OC(CCCC)C(=O)O", "note": "(stereo not given)", "values": [
      {"measurement": "MIC", "setting": "[1]", "value": "> 32", "unit": "µg/mL"},
      {"measurement": "MIC", "setting": "[2]", "value": "> 32", "unit": "µg/mL"},
      {"measurement": "MIC", "setting": "[3]", "value": "> 32", "unit": "µg/mL"},
      {"measurement": "MIC", "setting": "[4]", "value": 24, "unit": "µg/mL"},
      {"measurement": "MIC", "setting": "[5]", "value": "> 32", "unit": "µg/mL"},
      {"measurement": "MIC", "setting": "[6]", "value": "> 32", "unit": "µg/mL"},
      {"measurement": "MIC", "setting": "[7]", "value": 32, "unit": "µg/mL"}
    ]},
    {"smiles": "CC(=O)NC[C@H]1CN(c2ccc(N3CCOCC3)c(F)c2)C(=O)O1", "note": "[LINEZOLID]", "values": [
      {"measurement": "MIC", "setting": "[8]", "value": 1, "unit": "µg/mL"},
      {"measurement": "MIC", "setting": "[1]", "value": 1.5, "unit": "µg/mL"},
      {"measurement": "MIC", "setting": "[9]", "value": 1, "unit": "µg/mL"},
      {"measurement": "MIC", "setting": "[3]", "value": 12, "unit": "µg/mL"},
      {"measurement": "MIC", "setting": "[5]", "value": "> 32", "unit": "µg/mL"},
      {"measurement": "MIC", "setting": "[6]", "value": 12, "unit": "µg/mL"}
    ]},
    {"smiles": "CCCCCC/C(C)=C/C(=O)/C=C1\\NC(=O)C(CCCC)O1", "note": "(stereo not given) [LIPOXAZOLIDINE C]", "values": [
      {"measurement": "MIC", "setting": "[1]", "value": 3, "unit": "µg/mL"},
      {"measurement": "MIC", "setting": "[2]", "value": 10, "unit": "µg/mL"},
      {"measurement": "MIC", "setting": "[3]", "value": 16, "unit": "µg/mL"},
      {"measurement": "MIC", "setting": "[4]", "value": 4, "unit": "µg/mL"},
      {"measurement": "MIC", "setting": "[5]", "value": "> 32", "unit": "µg/mL"},
      {"measurement": "MIC", "setting": "[6]", "value": 5, "unit": "µg/mL"},
      {"measurement": "MIC", "setting": "[7]", "value": 2, "unit": "µg/mL"}
    ]},
    {"smiles": "CCCCCCC/C(C)=C/C(=O)/C=C1\\NC(=O)C(CCCC)O1", "note": "(stereo not given) [LIPOXAZOLIDINONE A]", "values": [
      {"measurement": "MIC", "setting": "[8]", "value": 0.5, "unit": "µg/mL"},
      {"measurement": "MIC", "setting": "[1]", "value": 1, "unit": "µg/mL"},
      {"measurement": "MIC", "setting": "[10]", "value": 4.7, "unit": "µg/mL"},
      {"measurement": "MIC", "setting": "[9]", "value": 0.5, "unit": "µg/mL"},
      {"measurement": "MIC", "setting": "[2]", "value": 2.6, "unit": "µg/mL"},
      {"measurement": "MIC", "setting": "[3]", "value": 12, "unit": "µg/mL"},
      {"measurement": "MIC", "setting": "[4]", "value": 0.9, "unit": "µg/mL"},
      {"measurement": "MIC", "setting": "[5]", "value": "> 32", "unit": "µg/mL"},
      {"measurement": "MIC", "setting": "[6]", "value": 12, "unit": "µg/mL"},
      {"measurement": "MIC", "setting": "[7]", "value": 1, "unit": "µg/mL"}
    ]},
    {"smiles": "CCCCCCC/C(C)=C/C(=O)/C=C1\\NC(=O)C(CCCCC)O1", "note": "(stereo not given) [LIPOXAZOLIDINONE B]", "values": [
      {"measurement": "MIC", "setting": "[8]", "value": 0.8, "unit": "µg/mL"},
      {"measurement": "MIC", "setting": "[1]", "value": 1.5, "unit": "µg/mL"},
      {"measurement": "MIC", "setting": "[10]", "value": 6, "unit": "µg/mL"},
      {"measurement": "MIC", "setting": "[9]", "value": 1.3, "unit": "µg/mL"},
      {"measurement": "MIC", "setting": "[2]", "value": 8, "unit": "µg/mL"},
      {"measurement": "MIC", "setting": "[3]", "value": 12, "unit": "µg/mL"},
      {"measurement": "MIC", "setting": "[4]", "value": 6, "unit": "µg/mL"},
      {"measurement": "MIC", "setting": "[5]", "value": "> 32", "unit": "µg/mL"},
      {"measurement": "MIC", "setting": "[6]", "value": 16, "unit": "µg/mL"},
      {"measurement": "MIC", "setting": "[7]", "value": 3, "unit": "µg/mL"}
    ]}
  ]
}
